Compound activity as filed in PubChem.
This is a sample that favours compounds with a hit; in the whole collection about 1.8% have one here.
Jurkat NFkB inh: lowers PMA/ionomycin-induced NF-kB signal in Jurkat cells. PMA/ionomycin-induced NF-kB luciferase reporter, luminescence. AID 435003. 330,000 tested, 0.53% active. inhibition, % at 4 µM; in the data active = inhibition above about 50%
697 NFkB inh: lowers PMA/ionomycin-induced NF-kB signal in 697 B cells | 697 B-cell NF-kB luciferase reporter, 16 h | 330,000 tested, 0.33% active | inhibition, % at 4 µM; in the data active = inhibition above about 35%
Gli-Sufu antag: antagonists of Gli-Sufu signaling | 340,000 tested, 0.74% active | Sufu-KO-LIGHT fibroblasts, Gli luciferase reporter luminescence | AID 588413 | inhibition, % at 5 µM;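 active = inhibition above about 55%, limit read from the data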;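 note: 0% = DMSO-treated cells and 100% = wells with medium but no cells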
TAG inh: reduces triacylglycerol accumulation in H9c2 cells; Nile Red lipid (TAG) fluorescence; cells loaded with 200 µM oleic acid; inhibition, % at 12.5 µM; 230,000 tested, 0.66% active; AID 651582;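 active = pattern-corrected inhibition of lipid staining of at least 50% with the nuclear-stain viability signal not falling by more than 50%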;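 note: 0% = DMSO wells and 100% = triacsin C control wells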
Hep lipid drop: modulators of hepatic lipid droplet formation; 240,000 tested, 0.4% active; AML12 mouse hepatocytes, oleate lipid droplets, BODIPY imaging; inhibition, % at 6.5 µM;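 active = lipid droplet intensity inhibited by at least 50%, with more than 500 cells counted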
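Assay system: AML12 mouse liver cells | Compound: 6.5 µM single-point dosing | Schedule: Overnight exposure | Technique: Fluorescence imaging, 20x objective, two fields per well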
iPSC survival up: increases survival of single human iPS cells. 360,000 tested, 0.044% active. hiPSC single-cell survival, ATPlite luminescence; 100% = ROCK inhibitor wells, 0% = DMSO. AID 602274. survival enhancement, % at 20 µM; in the data active = survival enhancement above about 18%;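 note: cells exposed to compounds for 16 hours before the ATP read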
697 NFkB conf: lowers PMA/ionomycin-induced NF-kB signal in 697 B cells | inhibition, % at 4 µM | 697 B-cell NF-kB luciferase, 16 h | 2,000 tested, 35% active | shares compounds with 697 NFkB inh; in the data active = inhibition mostly above about 28%, no sharp cut-off; inactive = mostly below about 22%
Starred values were filed as active, the others as inactive.

`CCCCC(=O)Nc1nc2c(OC)cc([N+](=O)[O-])cc2s1` gave Jurkat NFkB inh 7.2, 697 NFkB inh 16.4, Gli-Sufu antag 7.6, TAG inh -6.4, Hep lipid drop -8.7 and iPSC survival up 3.7.
`COc1cccc(OC)c1OCCCOc1ccc(C)cc1Br` gave Jurkat NFkB inh -5.4, 697 NFkB inh -4.4, Gli-Sufu antag -3.1, Hep lipid drop -4.6 and iPSC survival up 2.4.
CCOc1ccccc1NC(=O)N1CCC(NC(=O)c2cccc(C)c2)CC1 was read as Jurkat NFkB inh 5.8, 697 NFkB inh 1.5, Gli-Sufu antag 10.3, TAG inh 7.3 and iPSC survival up -0.7.
Screening COc1cc(NC(=S)NC(=O)c2ccc(C(C)(C)C)cc2)ccc1NC(=O)c1cccs1 returned Jurkat NFkB inh -42.0, 697 NFkB inh inactive, Gli-Sufu antag -4.8, Hep lipid drop -26.4, iPSC survival up -3.3 and 697 NFkB conf -12.9.
COc1ccc(S(=O)(=O)NCc2cccnc2)cc1 was read as Jurkat NFkB inh 21.3, 697 NFkB inh 6.4, Gli-Sufu antag 2.5, Hep lipid drop -2.4 and iPSC survival up -0.1.
Screening Cc1ccc(N=Nc2cc(C)ccc2N)cc1 returned Jurkat NFkB inh -97.7, 697 NFkB inh -325.5, Gli-Sufu antag -128.0, TAG inh 16.3, Hep lipid drop 22.7, iPSC survival up -0.8 and 697 NFkB conf -156.7.
COc1ccc(CN(C)Cc2c(O)ccc3ccccc23)cc1 was read as Jurkat NFkB inh 5.1, 697 NFkB inh 7.1, Gli-Sufu antag 18.4 and iPSC survival up 0.7.
For O=C(O)CN1C(=O)c2ccc(Oc3ccc4c(c3)C(=O)N(CC(=O)O)C4=O)cc2C1=O the results were Jurkat NFkB inh -4.1, 697 NFkB inh 8.5, Gli-Sufu antag 3.2, TAG inh 1.6, Hep lipid drop 8.7 and iPSC survival up -0.4.
Screening CC1(C)CC(NS(=O)(=O)c2ccc3ccccc3c2)CC(C)(C)N1 returned Jurkat NFkB inh 4.9, 697 NFkB inh 5.4, Gli-Sufu antag -0.8, Hep lipid drop 2.0 and iPSC survival up -0.6.
Screening Cc1c(Cc2ccccc2)c(=O)oc2c(C)c(OCC(=O)NCC3CCC(C(=O)O)CC3)ccc12 (stereo not drawn) returned Jurkat NFkB inh -10.8, 697 NFkB inh 39.5*, Gli-Sufu antag -14.0, Hep lipid drop -13.8, iPSC survival up 1.3 and 697 NFkB conf 26.8.
For Cc1ccccc1-n1c(SCc2c(C)noc2C)nnc1-c1c[nH]c2ccccc12 the results were Jurkat NFkB inh -9.5, 697 NFkB inh 40.0*, Gli-Sufu antag 21.3, TAG inh 22.7, iPSC survival up 0.7 and 697 NFkB conf 40.9*.
Screening CCN1CCN(CCOc2ccc(Cl)cc2)CC1 returned Jurkat NFkB inh -7.1, 697 NFkB inh 12.2, Gli-Sufu antag 5.6, TAG inh 0.7, Hep lipid drop 3.8 and iPSC survival up 2.4.
`CNc1nc(SCC(=O)Nc2ccc(Cl)c(Cl)c2)nc(N2CCOCC2)n1` gave Jurkat NFkB inh 7.2, 697 NFkB inh -8.6, Gli-Sufu antag 18.6, TAG inh 4.8, Hep lipid drop -2.0 and iPSC survival up -0.5.
For CCc1ccc(/C=C2/SC(=S)N(CCC(=O)Nc3cccc(C(=O)O)c3)C2=O)cc1 the results were Jurkat NFkB inh -8.7, 697 NFkB inh 49.7*, Gli-Sufu antag 30.3, TAG inh 13.8, Hep lipid drop -0.8, iPSC survival up 1.5 and 697 NFkB conf 58.9*.
`NC(=O)c1ccsc1NC(=O)COC(=O)Cc1ccccc1Cl` gave Jurkat NFkB inh -0.6, 697 NFkB inh 14.5, Gli-Sufu antag -2.1, TAG inh -9.4 and iPSC survival up 0.7.
Screening Cc1cnc(C(=O)Nc2ccc(F)cc2)cn1 returned Jurkat NFkB inh -42.8, 697 NFkB inh -48.5, Gli-Sufu antag -60.7 and iPSC survival up -2.7.
`COc1ccccc1/C=C/C=N/Nc1cccc(C(=O)O)c1` gave Jurkat NFkB inh -113.1, 697 NFkB inh -275.3, Gli-Sufu antag -52.9, Hep lipid drop -5.0, iPSC survival up 0.2 and 697 NFkB conf -39.0.
For CCCCCCCCNc1ccccc1S(=O)(=O)NCc1ccccc1 the results were 697 NFkB inh -1.3, Gli-Sufu antag -4.0, TAG inh -69.4 and iPSC survival up -1.3.
COc1ccc(NS(=O)(=O)c2csc(C(=O)N3CCCC3)c2)c(OC)c1 was read as Jurkat NFkB inh 6.5, 697 NFkB inh -10.9, Gli-Sufu antag 10.6, Hep lipid drop -9.4 and iPSC survival up -0.2.
`O=C(COc1ccc(/C=N/NC(=O)C(=O)N2CCCCC2)cc1)Nc1ccccc1Cl` gave Jurkat NFkB inh -18.2, 697 NFkB inh 18.8, Gli-Sufu antag 0.2, TAG inh -489.2, Hep lipid drop 14.4 and iPSC survival up -0.7.
`Cc1cc(C)n(C(=O)CCCn2cc([N+](=O)[O-])cn2)n1` gave Jurkat NFkB inh -7.3, 697 NFkB inh 13.4, Gli-Sufu antag -10.1, TAG inh -2.3, Hep lipid drop 2.0 and iPSC survival up -0.6.
COc1ccc(OC)c(NC(=O)CSc2nc3[nH]c(=O)[nH]c(=O)c3s2)c1 was read as Gli-Sufu antag -5.8, TAG inh 0.6 and iPSC survival up 1.1.
For COCCN1C(=O)c2ccccc2C1c1nc2ccccc2[nH]1 (stereo not drawn) the results were iPSC survival up 2.9.
`CCOC(=O)C1=C(C(=O)OCC)N(CC2CCCCC2)CCC1=O` gave Gli-Sufu antag -3.5, TAG inh 8.3 and iPSC survival up -1.5.
O=C(CN1CCN(c2ccccn2)CC1)Nc1ccccc1C(=O)Nc1ccccc1 was read as Jurkat NFkB inh 14.9, 697 NFkB inh -33.0, Gli-Sufu antag -2.1, TAG inh -6.4 and iPSC survival up -0.3.
COc1cc(-c2nc3ccccn3c2NCC2CCCO2)ccc1O (stereo not drawn) was read as Jurkat NFkB inh -3.6, 697 NFkB inh 36.0*, Gli-Sufu antag 4.0, iPSC survival up -1.3 and 697 NFkB conf 1.8.
`O=C(CCl)N1CCN(S(=O)(=O)c2ccc3c(c2)CCC3)CC1` gave Jurkat NFkB inh 4.3, 697 NFkB inh 37.5*, Gli-Sufu antag 5.6, TAG inh 33.3, iPSC survival up 0.5 and 697 NFkB conf 37.6*.
Screening Cc1ccc[n+](C(C)C(=O)c2ccc(Cl)cc2)c1 (stereo not drawn) returned Jurkat NFkB inh 0.5, 697 NFkB inh 1.1, Gli-Sufu antag -12.0, Hep lipid drop 13.7 and iPSC survival up 0.1.
